Where no end group is shown, it is not given here.
Tests used:
[1] = Pharmacokinetic study after subcutaneous administration; format: in vivo, Sprague-Dawley rats
How it was run: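 Twelve Sprague-Dawley rats (6 female, 6 male; 200 ± 20 g) were housed SPF at 22 ± 2 °C on a 12 h light–dark cycle and fasted about 12 h. Each received a single subcutaneous dose of 10 mg kg−1. Orbital blood was taken into pre-acidified EDTA-K2 tubes at 0, 0.5, 1, 2, 3, 5, 10, 20, 30, 45 and 60 min and iced; plasma was spun and analysed by UHPLC-MS/MS (LLOQ 0.1 ng mL−1). Non-compartmental analysis; mean ± SD.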

[2] = Stability of SP in acidified rat plasma and blood; format: in vitro ADME
How it was run: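 Blood was acidified with 0.3% perchloric acid. Low- and high-level samples (five replicates each) were held as follows: whole blood at 0 °C for 1 h; […] for 1 h before processing; extracts at 25 °C for 1 h; reconstituted samples in the autosampler at 4 °C for 24 h; plasma at −70 °C for 60 days; and three freeze–thaw cycles (−70 °C to ambient). Read-out was accuracy as deviation from nominal, with acceptance within 15%.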

Stability = format: in vitro ADME; details: rat
How it was run: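 Rat blood was spiked at 150 ng mL−1 to compare three stabilisation factors. Anticoagulant (EDTA-K2 or heparin sodium) was tested at 25 °C and 0 °C. Protease inhibitors (pepstatin A, aprotinin, cOmplete cocktail, AEBSF) were tested at 25 °C. Acidification with H2SO4 or HClO4 (0.1–0.3%) was tested at 25 °C and 0 °C. Samples were taken before and at 2, 5, 10, 20, 30 and 60 min, precipitated with organic solvent, centrifuged and analysed by UHPLC-MS/MS. Half-lives were calculated.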

[3] = rats, subcutaneous 10 mg kg^−1, mean ± SD, n = 12

Substance: GQTYTSG [SP, GQTYTSG]
- Tmax ([1]; rat, in vivo, sc, 10 mg/kg): 1.75 min
- half-life ([1]; rat, in vivo, sc, 10 mg/kg): < 10 min
- CL (apparent total plasma clearance) [1, 3]: 17.9 ± 9.96 L/min
- Vz (total volume of distribution) [1, 3]: 230 ± 118 L
- Accuracy (stability) ([2]; blood, blood stability (0 °C for 1 h), 0.5 ng mL^−1): 114.4%
- Accuracy (stability) ([2]; blood, blood stability (0 °C for 1 h), 300 ng mL^−1): 104.1%
- Accuracy (stability) ([2]; plasma, auto-sampler stability (4 °C for 24 h), 0.25 ng mL^−1): 110.0%
- Accuracy (stability) ([2]; plasma, auto-sampler stability (4 °C for 24 h), 150 ng mL^−1): 106.7%
- Accuracy (stability) ([2]; plasma, freeze–thaw stability (three cycles), 0.25 ng mL^−1): 106.4%
- Accuracy (stability) ([2]; plasma, freeze–thaw stability (three cycles), 150 ng mL^−1): 94.7%
- Accuracy (stability) ([2]; plasma, long-term stability (−70 °C for 60 days), 0.25 ng mL^−1): 96.1%
- Accuracy (stability) ([2]; plasma, long-term stability (−70 °C for 60 days), 150 ng mL^−1): 94.0%
- Accuracy (stability) ([2]; plasma, post-preparation stability (25 °C for 1 h), 0.25 ng mL^−1): 90.8%
- Accuracy (stability) ([2]; plasma, post-preparation stability (25 °C for 1 h), 150 ng mL^−1): 105.3%
- Accuracy (stability) ([2]; plasma, short-term stability (0 °C for 1 h), 0.25 ng mL^−1): 96.4%
- Accuracy (stability) ([2]; plasma, short-term stability (0 °C for 1 h), 150 ng mL^−1): 96.0%
- half-life (Stability; half-life of SP in blood samples, blood acidified with 0.3% HClO4 (v/v), 0 °C): > 350 min
- half-life (Stability; half-life, 25 °C, in vitro): < 10 min
- half-life (Stability; whole blood, half-life of SP in blood samples, EDTA-K2 as anticoagulant, samples kept at 0 °C): 11.5 ± 0.22 min
- half-life (Stability; whole blood, half-life of SP in blood samples, blood acidified with 0.3% H2SO4 (v/v), 0 °C): > 350 min

From PMC9073091 (RSC Advances, 2019)
